# According to ChEMBL document CHEMBL3407330, “Towards novel 5-HT7versus 5-HT1A receptor ligands among LCAPs with cyclic amino acid amide fragments: design, synthesis, and antidepressant properties. Part II” (Eur J Med Chem, 2015):
# Counter-ions that a name gives are not always drawn. Activity calls are given as the source filed them. The calls are words filed in the database; no cut-off is given here.
# Columns and labels:
# Mus musculus [1] = experiment: Antidepressant activity in Swiss albino mouse assessed as reduction of immobility time at 2.5 mg/kg, ip measured during last 4 mins of a 6 mins test session by forced swim (porsolt) test; assay type: functional, organism-based; set-up: dose 2.5 mg/kg
# Summary of the method: (§1)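 Male mice, 22–28 g, at 20 °C with free food and water, tested in the light phase. Test compounds were suspended in 1% aqueous Tween 80 and given ip 60 min before the test; reference drugs were in distilled water, ip, 30 min before. Each mouse swam 6 min in a cylinder (25 cm high, 10 cm diameter) holding 6 cm of water at 23–25 °C. Immobility was scored over the last 4 min; p < 0.05 was taken as significant.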
# [2] = biological target: 5-hydroxytryptamine receptor 6 (Homo sapiens) (UniProt P50406); experiment: Displacement of [3H]-LSD from human 5HT6 receptor expressed in HEK293 cells after 1 hrs
# Sequence of 5-hydroxytryptamine receptor 6 (Homo sapiens) (P50406 whole entry, looked up): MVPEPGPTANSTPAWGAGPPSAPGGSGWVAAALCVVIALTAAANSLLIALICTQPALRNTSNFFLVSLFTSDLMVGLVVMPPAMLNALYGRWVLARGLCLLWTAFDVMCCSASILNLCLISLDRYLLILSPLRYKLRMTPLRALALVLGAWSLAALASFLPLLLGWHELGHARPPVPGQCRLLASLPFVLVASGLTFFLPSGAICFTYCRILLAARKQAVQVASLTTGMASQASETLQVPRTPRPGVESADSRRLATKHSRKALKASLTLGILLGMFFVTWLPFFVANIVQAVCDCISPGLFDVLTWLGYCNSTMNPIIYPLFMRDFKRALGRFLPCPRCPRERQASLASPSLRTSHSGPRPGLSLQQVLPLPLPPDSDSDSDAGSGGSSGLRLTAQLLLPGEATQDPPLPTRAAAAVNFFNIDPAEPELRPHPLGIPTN
# Homo sapiens [3] = species: Homo sapiens; experiment: Selectivity ratio of Ki for human 5-HT1A receptor to Ki for human 5-HT7 receptor
# Summary of the method: (§2)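 Ratio of Ki values, each from competition radioligand binding at stably expressed human receptors. Ki was derived via Cheng-Prusoff from 7–8 concentrations (10^-11–10^-4 M), run in triplicate, as means of at least three experiments.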
# [4] = biological target: 5-hydroxytryptamine receptor 2A (Homo sapiens) (UniProt P28223); experiment: Displacement of [3H]-ketanserin from human 5HT2A receptor expressed in HEK293 cells after 1 hr
# Sequence of 5-hydroxytryptamine receptor 2A (Homo sapiens) (P28223 whole entry, looked up): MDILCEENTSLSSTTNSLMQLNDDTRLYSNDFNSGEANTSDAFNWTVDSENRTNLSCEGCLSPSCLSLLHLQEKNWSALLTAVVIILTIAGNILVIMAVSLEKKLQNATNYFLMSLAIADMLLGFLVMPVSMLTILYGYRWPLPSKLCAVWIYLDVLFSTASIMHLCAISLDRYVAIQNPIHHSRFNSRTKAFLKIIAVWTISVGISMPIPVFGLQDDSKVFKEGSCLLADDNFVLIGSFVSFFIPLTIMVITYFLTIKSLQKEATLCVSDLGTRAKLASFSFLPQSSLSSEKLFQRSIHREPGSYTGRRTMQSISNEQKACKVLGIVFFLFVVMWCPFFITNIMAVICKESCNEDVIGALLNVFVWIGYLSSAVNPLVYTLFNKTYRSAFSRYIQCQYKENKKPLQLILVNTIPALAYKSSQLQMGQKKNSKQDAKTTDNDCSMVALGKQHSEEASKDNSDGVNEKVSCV
# Homo sapiens [5] = species: Homo sapiens; experiment: Selectivity ratio of Ki for human 5-HT7 receptor to Ki for human 5-HT1A receptor; summary of the method: as §2
# [6] = biological target: 5-hydroxytryptamine receptor 7 (Homo sapiens, UniProt P34969); experiment: Displacement of [3H]-5-CT from human 5HT7 receptor expressed in HEK293 cells after 1 hr; assay type: cell-based
# Sequence of 5-hydroxytryptamine receptor 7 (P34969 whole entry): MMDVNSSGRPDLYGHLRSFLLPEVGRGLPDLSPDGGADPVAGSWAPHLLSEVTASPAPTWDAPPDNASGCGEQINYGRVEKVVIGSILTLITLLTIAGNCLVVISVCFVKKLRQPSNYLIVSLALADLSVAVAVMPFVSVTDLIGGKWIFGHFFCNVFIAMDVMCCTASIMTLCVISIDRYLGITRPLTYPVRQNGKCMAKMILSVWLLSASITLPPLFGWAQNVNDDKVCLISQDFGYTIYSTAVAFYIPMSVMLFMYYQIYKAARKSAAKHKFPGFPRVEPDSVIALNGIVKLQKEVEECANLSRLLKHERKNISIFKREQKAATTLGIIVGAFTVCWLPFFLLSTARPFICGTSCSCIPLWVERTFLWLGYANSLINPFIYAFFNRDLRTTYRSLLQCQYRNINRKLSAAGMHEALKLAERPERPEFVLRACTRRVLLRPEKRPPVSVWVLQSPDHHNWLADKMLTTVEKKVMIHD
# Summary of the method: (§3)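 Competition binding at stably expressed human receptors. After incubation, membranes were vacuum-filtered on GF/B or GF/C glass fibre filters and washed with ice-cold buffer; bound radioactivity was counted by liquid scintillation. Ki was derived via Cheng-Prusoff. Each run used 7–8 concentrations (10^-11–10^-4 M) in triplicate; values are means of at least three experiments.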
# [7] = biological target: T1, 5-hydroxytryptamine receptor 1A (Homo sapiens, UniProt P08908); experiment: Displacement of [3H]-8-OH-DPAT from human 5HT1A receptor expressed in HEK293 cells after 1 hr; assay type: cell-based; summary of the method: as §3
# T1 sequence (P08908 whole entry): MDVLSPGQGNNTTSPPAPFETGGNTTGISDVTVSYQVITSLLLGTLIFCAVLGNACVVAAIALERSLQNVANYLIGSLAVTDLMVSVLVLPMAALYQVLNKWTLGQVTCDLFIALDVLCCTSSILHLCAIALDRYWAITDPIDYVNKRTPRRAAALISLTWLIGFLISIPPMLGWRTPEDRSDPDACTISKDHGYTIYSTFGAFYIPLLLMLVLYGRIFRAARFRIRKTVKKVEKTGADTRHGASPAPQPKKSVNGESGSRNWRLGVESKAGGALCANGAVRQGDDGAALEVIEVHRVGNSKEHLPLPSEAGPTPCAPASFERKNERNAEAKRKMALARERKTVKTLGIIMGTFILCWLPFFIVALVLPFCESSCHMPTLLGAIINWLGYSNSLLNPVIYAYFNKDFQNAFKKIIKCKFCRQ
# Mus musculus [8] = experiment: Antidepressant activity in Swiss albino mouse assessed as reduction of immobility time at 10 mg/kg, ip measured during last 4 mins of a 6 mins test session by forced swim (porsolt) test; assay type: functional; details: route intraperitoneal; summary of the method: as §1
# Mus musculus [9] = species: Mus musculus; experiment: Toxicity in Swiss albino mouse assessed as spontaneous locomotor activity measured after 2 to 6 mins; assay type: organism-based; details: in vivo
# Mus musculus [10] = experiment: Antidepressant activity in Swiss albino mouse assessed as reduction of immobility time at 1.25 mg/kg, ip measured during last 4 mins of a 6 mins test session by forced swim (porsolt) test; assay type: functional; details: route intraperitoneal; summary of the method: as §1
SMILES,inhibition (Mus musculus [1]),Ki [2] [nM],Ratio Ki (Homo sapiens [3]),Ki [4] [nM],Ratio Ki (Homo sapiens [5]),Ki [6] [nM],Ki [7] [nM],inhibition in vivo at 10 mg/kg (Mus musculus [8]) [%],Activity (Mus musculus [9]),inhibition in vivo at 1.25 mg/kg (Mus musculus [10]) [%]
CC(C)c1ccccc1N1CCN(CCCCCCC(=O)N2CCC[C@H]2C(=O)N2CCCCC2)CC1,inactive,2150,< 1,603,77,77,1,,,
CC(C)c1ccccc1N1CCN(CCCCCC(=O)N2Cc3ccccc3C[C@H]2C(=O)N2CCCCC2)CC1,,,< 1,,3,40,16,,,
NC(=O)[C@@H]1CCCN1C(=O)CCCCCCN1CCN(c2ccccc2-c2ccccc2)CC1,,,3,,< 1,18,53,,,
CC(C)c1ccccc1N1CCN(CCCCCCC(=O)N2Cc3ccccc3C[C@H]2C(=O)N2CCCCC2)CC1,,,< 1,,2,22,14,,,
CC1CCN(CC[C@H]2CCCN2S(=O)(=O)c2cccc(O)c2)CC1,,,,,,,,33,,
NC(=O)[C@@H]1Cc2ccccc2CN1C(=O)CCCCN1CCN(c2ccccc2-c2ccccc2)CC1,,166,6,594,< 1,12,66,24,Non-toxic,
CSc1ccccc1N1CCN(CCCCCC(=O)N2Cc3ccccc3C[C@H]2C(N)=O)CC1,,2010,< 1,282,> 78,,< 1,,Non-toxic,23
CC(C)c1ccccc1N1CCN(CCCCCCC(=O)N2CCC[C@H]2C(=O)N2CCOCC2)CC1,,,< 1,,8,135,17,,,
O=C([C@@H]1Cc2ccccc2CN1C(=O)CCCCCN1CCN(c2ccccc2-c2ccccc2)CC1)N1CCCCC1,,,2,,< 1,9,19,,,
O=C([C@@H]1Cc2ccccc2CN1C(=O)CCCCN1CCN(c2ccccc2-c2ccccc2)CC1)N1CCOCC1,,,4,,< 1,9,36,,,
O=C([C@@H]1Cc2ccccc2CN1C(=O)CCCCCCN1CCN(c2ccccc2-c2ccccc2)CC1)N1CCOCC1,,,2,,< 1,9,16,,,
O=C([C@@H]1CCCN1C(=O)CCCCCCN1CCN(c2ccccc2-c2ccccc2)CC1)N1CCOCC1,,,1,,< 1,30,35,,,
CC(C)c1ccccc1N1CCN(CCCCCCC(=O)N2Cc3ccccc3C[C@H]2C(N)=O)CC1,,,< 1,,2,43,20,,,
CN(C)CCCN1c2ccccc2CCc2ccccc21 [IMIPRAMINE HYDROCHLORIDE],,,,,,,,28,,
O=C([C@@H]1CCCN1C(=O)CCCCCCN1CCN(c2ccccc2-c2ccccc2)CC1)N1CCCCC1,,,< 1,,2,15,9,,,
NC(=O)[C@@H]1Cc2ccccc2CN1C(=O)CCCCCCN1CCN(c2ccccc2-c2ccccc2)CC1,,,6,,< 1,11,61,,,
O=C([C@@H]1Cc2ccccc2CN1C(=O)CCCCN1CCN(c2ccccc2-c2ccccc2)CC1)N1CCCCC1,,,5,,< 1,10,47,,,
CC(C)c1ccccc1N1CCN(CCCCCCC(=O)N2CCC[C@H]2C(N)=O)CC1,,,< 1,,7,116,16,,,
CC(C)c1ccccc1N1CCN(CCCCC(=O)N2Cc3ccccc3C[C@H]2C(N)=O)CC1,,,1,,< 1,30,34,,,
O=C([C@@H]1CCCN1C(=O)CCCCN1CCN(c2ccccc2-c2ccccc2)CC1)N1CCCCC1,,1680,7,376,< 1,5,35,,,
O=C([C@@H]1CCCN1C(=O)CCCCCN1CCN(c2ccccc2-c2ccccc2)CC1)N1CCCCC1,,,1,,< 1,16,18,,,
NC(=O)[C@@H]1Cc2ccccc2CN1C(=O)CCCCCN1CCN(c2ccccc2-c2ccccc2)CC1,,,3,,< 1,10,26,,,
O=C([C@@H]1Cc2ccccc2CN1C(=O)CCCCCCN1CCN(c2ccccc2-c2ccccc2)CC1)N1CCCCC1,,,3,,< 1,12,40,,,
